A short description of test [1]: hit retest on RPL19A-GFP reporter strain – cell-based, S. cerevisiae, flow cytometry, cherry picks, mother/daughter gates, confirmation (AID 2270;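 active = GFP response below 50% of the DMSO control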). The settings on record: 3 h, at 10 µM, stronger effect = lower value, 100 = same GFP as DMSO wells. A general note: Flow cytometry measures light scatter and fluorescence of single cells or particles in a stream.
Test [2] can be described thus: yeast TOR pathway reporter LAP4-GFP change – cell-based, cherry picks, flow cytometry, mother/daughter gates, confirmation (AID 2271;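 active = GFP response above 150% of the DMSO control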;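 note: ratio of sample to DMSO plate mean so 100% equals DMSO level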). The settings on record: S. cerevisiae LAP4-GFP strain, 3 h, at 10 µM, stronger effect = higher value, 100 means same as DMSO control. In outline:
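System: Alexa 633-stained baker's yeast GFP-fusion strain; quantity: 0.2 OD600 cells; timing: compound exposure 3 h at 30 °C, end-over-end rotation; detection: HT flow cytometry, GFP fluorescence channel; measure: per-gate (all, mother, daughter) GFP response vs DMSO; control set: DMSO-only negative wells, rapamycin 400 ng/mL positive wells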

The nature of test [3]: TOR pathway reporter MEP2-GFP, retest of hits – S. cerevisiae, flow cytometry GFP, cherry picks, confirmation (AID 2272;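 active = GFP response above 150% of the DMSO control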;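 note: ratio of well signal to plate DMSO mean so 100% equals DMSO level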). The note with it: S. cerevisiae MEP2-GFP strain, 3 h, at 10 µM, stronger effect = higher value.
Test [4] can be described thus: yeast AGP1-GFP fluorescence change, single-dose – cell-based, flow cytometry, S. cerevisiae, cherry picks, confirmation (AID 2273).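 Note: median GFP channel fluorescence over the whole cell population gate.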 The note with it: S. cerevisiae AGP1-GFP strain, 3 h, at 10 µM.
The nature of test [5]: TOR pathway CIT2 reporter hit retest – S. cerevisiae, GFP fusion, cherry picks, mother/daughter gates, confirmation (AID 2274). The settings on record: S. cerevisiae CIT2-GFP strain, flow cytometry, 3 h, at 10 µM, stronger effect = higher value.
The mark [6] stands for this setting: measured here: daughter cell gate.
Setting [7] is: measured here: mother cell gate.
The mark [8] stands for this setting: measured here: daughter cell gate response.
The mark [9] stands for this setting: measured here: mother cell gate response.

The structures appear in SMILES notation. The source made the active and inactive calls.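 Rule for the calls, unless noted: active = GFP response above 150% of the DMSO level; inconclusive = fewer than 70 events counted for a yeast strain; inactive = the rest.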

Turning to `CCOC(=O)/C(=N\NC(=O)c1ccccc1)c1ccccc1`, the GFP response vs DMSO in test [1] was 97.2% (inactive); in test [1] (setting [6]), 95.7%; in test [1] (setting [7]), 98.1%; in test [3] it was 104% (inactive). The GFP response relative to DMSO in test [2] is 107% (inactive); in test [2] (setting [8]), 105%; in test [2] (setting [9]) it was 106%. In addition, the GFP response, % of DMSO in test [4] was 96.5% (inactive); in test [5], 101% (inactive); in test [5] (setting [6]) it was 100%; in test [5] (setting [7]) it was 99.1%.

`COc1cc(OC)cc(-c2nc(-c3ccccc3OC)no2)c1`: the GFP response vs DMSO in test [1] was 97.8% (inactive); in test [1] (setting [6]), 99.3%; in test [1] (setting [7]), 95.6%; in test [3] it was 114% (inactive). Further, the GFP response relative to DMSO in test [2] was 97.7% (inactive); in test [2] (setting [8]), 97.5%; in test [2] (setting [9]) it was 101%. The GFP response, % of DMSO in test [4] is 108% (inactive); in test [5], 107% (inactive); in test [5] (setting [6]), 108%; in test [5] (setting [7]), 107%.

For `Cc1ccsc1/C=N/Nc1ncc(Cl)cc1Cl`, the GFP response vs DMSO was 97% (inactive) in test [1], 94.2% in test [1] (setting [6]), 85.8% in test [1] (setting [7]) and 109% (inactive) in test [3]. The GFP response relative to DMSO in test [2] is 177% (active); in test [2] (setting [8]) it was 107%; in test [2] (setting [9]), 189%. In addition, the GFP response, % of DMSO in test [4] was 83.7% (inactive); in test [5], 100% (inactive); in test [5] (setting [6]), 101%; in test [5] (setting [7]), 84.6%.

Turning to `CCc1noc(C)c1C(=O)Nc1nc2ccc(OC)cc2s1`, the GFP response vs DMSO is 91.8% (inactive) in test [1], 92.7% in test [1] (setting [6]), 92.5% in test [1] (setting [7]) and 99.3% (inactive) in test [3]. Also, the GFP response relative to DMSO in test [2] was 108% (inactive); in test [2] (setting [8]) it was 108%; in test [2] (setting [9]), 111%. In addition, the GFP response, % of DMSO was 95.5% (inactive) in test [4], 90.3% (inactive) in test [5], 92.3% in test [5] (setting [6]) and 90.4% in test [5] (setting [7]).

Regarding `C=CCNC(=O)/C(C#N)=C/c1c(N2CC(C)OC(C)C2)nc2ccccn2c1=O` (stereo not drawn), the GFP response vs DMSO was 98.8% (inactive) in test [1], 99.5% in test [1] (setting [6]), 98.4% in test [1] (setting [7]) and 102% (inactive) in test [3]. Moreover, the GFP response relative to DMSO in test [2] is 102% (inactive); in test [2] (setting [8]), 100%; in test [2] (setting [9]), 105%. For the same compound, the GFP response, % of DMSO in test [4] was 100% (inactive); in test [5] it was 96.5% (inactive); in test [5] (setting [6]) it was 98.1%; in test [5] (setting [7]) it was 94.4%.

For the compound `O=S(=O)(/N=C(/Sc1ccccc1)c1ccccc1)c1ccccc1`, the GFP response vs DMSO in test [1] was 92% (inactive); in test [1] (setting [6]) it was 92.5%; in test [1] (setting [7]), 89.8%; in test [3] it was 106% (inactive). Moreover, the GFP response relative to DMSO was 179% (active) in test [2], 152% in test [2] (setting [8]) and 180% in test [2] (setting [9]). For the same compound, the GFP response, % of DMSO in test [4] is 101% (inactive); in test [5] it was 84.7% (inactive); in test [5] (setting [6]), 88.7%; in test [5] (setting [7]), 79.2%.

For `Cc1cc(O)c(C(=O)/C=C/c2ccc(Cl)cc2)c(=O)o1`, the GFP response vs DMSO in test [1] is 97.2% (inactive); in test [1] (setting [6]), 101%; in test [1] (setting [7]), 95.5%; in test [3], 110% (inactive). Moreover, the GFP response relative to DMSO was 180% (active) in test [2], 156% in test [2] (setting [8]) and 180% in test [2] (setting [9]). Further, the GFP response, % of DMSO in test [4] was 99.7% (inactive); in test [5] it was 95% (inactive); in test [5] (setting [6]), 104%; in test [5] (setting [7]), 86.3%.

As for `O=C1c2ccsc2SCCN1Cc1ccc(Cl)cc1Cl`, the GFP response vs DMSO is 96% (inactive) in test [1], 94.2% in test [1] (setting [6]), 95.5% in test [1] (setting [7]) and 94.7% (inactive) in test [3]. Further, the GFP response relative to DMSO was 108% (inactive) in test [2], 107% in test [2] (setting [8]) and 110% in test [2] (setting [9]). Besides, the GFP response, % of DMSO in test [4] is 98.2% (inactive); in test [5], 90.1% (inactive); in test [5] (setting [6]) it was 90.2%; in test [5] (setting [7]), 91.9%.

On to `CCCCCn1c(=O)c(C(=O)OCC)c(O)c2ccccc21`, for which the GFP response vs DMSO in test [1] was 97.6% (inactive); in test [1] (setting [6]), 96.1%; in test [1] (setting [7]) it was 99.7%; in test [3], 102% (inactive). For the same compound, the GFP response relative to DMSO is 99.2% (inactive) in test [2], 96% in test [2] (setting [8]) and 100% in test [2] (setting [9]). Further, the GFP response, % of DMSO in test [4] is 90% (inactive); in test [5] it was 92.6% (inactive); in test [5] (setting [6]) it was 89.9%; in test [5] (setting [7]), 93.8%.

`CCN(CC)CCNC(=O)Cn1c(-c2ccccn2)nc2ccccc21`: the GFP response vs DMSO in test [1] was 99.5% (inactive); in test [1] (setting [6]), 98.1%; in test [1] (setting [7]), 99.6%; in test [3] it was 100% (inactive). In addition, the GFP response relative to DMSO in test [2] was 96.2% (inactive); in test [2] (setting [8]), 98.7%; in test [2] (setting [9]), 98.3%. In addition, the GFP response, % of DMSO in test [4] is 94.3% (inactive); in test [5] it was 97.8% (inactive); in test [5] (setting [6]), 96.5%; in test [5] (setting [7]), 97.7%.

`Cc1ccc(-c2nc(NC(=O)c3nn(C)cc3[N+](=O)[O-])sc2C)cc1C`: the GFP response vs DMSO in test [1] is 101% (inactive); in test [1] (setting [6]) it was 101%; in test [1] (setting [7]), 102%; in test [3], 97.5% (inactive). For the same compound, the figures for the GFP response relative to DMSO in test [2], in test [2] (setting [8]) and in test [2] (setting [9]) were 95.3% (inactive), 92.2% and 99.5%, respectively. The GFP response, % of DMSO is 95.4% (inactive) in test [4], 93.5% (inactive) in test [5], 94.6% in test [5] (setting [6]) and 93.3% in test [5] (setting [7]).

Regarding `CCC(CC)C(=O)Nc1cccc(/C(C)=N/NC(=O)c2ccccc2Cl)c1`, the GFP response vs DMSO was 98.6% (inactive) in test [1], 97% in test [1] (setting [6]), 99.1% in test [1] (setting [7]) and 102% (inactive) in test [3]. The GFP response relative to DMSO is 99.8% (inactive) in test [2], 103% in test [2] (setting [8]) and 99.3% in test [2] (setting [9]). In addition, the GFP response, % of DMSO in test [4] is 100% (inactive); in test [5], 100% (inactive); in test [5] (setting [6]) it was 99.7%; in test [5] (setting [7]), 102%.

As to `COc1ccc(/C=N/NC(=O)C2(C)NC(C)(C)Cc3ccccc32)cc1` (stereo not drawn), the GFP response vs DMSO in test [1] was 94.4% (inactive); in test [1] (setting [6]), 94.9%; in test [1] (setting [7]), 95.3%; in test [3], 96.2% (inactive). Besides, the GFP response relative to DMSO in test [2] was 96.7% (inactive); in test [2] (setting [8]) it was 97.6%; in test [2] (setting [9]), 96.1%. Moreover, the GFP response, % of DMSO is 99.7% (inactive) in test [4], 99.7% (inactive) in test [5], 99.1% in test [5] (setting [6]) and 98.5% in test [5] (setting [7]).

The values above are taken from PubChem BioAssay.
